Data set [1] concerns the target T1, Aspartate aminotransferase, cytoplasmic (Homo sapiens, UniProt P17174). The experiment in a line: Inhibition of GOT1 (unknown origin) using aspartate and alpha-ketoglutarate as substrate after 20 mins by MDH1 enzyme-coupled fluorescence assay. In outline: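 Oxaloacetate from GOT1 (~1 nM) is reduced by MDH1 (0.3 µg/mL final) using NADH (250 µM final). Loss of NADH fluorescence is read at 340/445 nm. Substrates aspartate 4 mM and alpha-ketoglutarate 0.5 mM. Buffer: 100 mM HEPES, 100 mM KCl. Incubated 20 min at 37 °C. Mean of n = 3.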

For data set [2], the target named is T1, Aspartate aminotransferase, cytoplasmic. Description: Inhibition of GOT1 (unknown origin) using aspartate and alpha-ketoglutarate as substrate after 20 mins by GLOX enzyme-coupled fluorescence assay. In a few lines: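 GOT1 (~1 nM, set per purification for a 20 min linear reaction) with aspartate 4 mM and alpha-ketoglutarate 0.5 mM (KM levels). Glutamate is turned over by GLOX (80 nM), and the H2O2 drives HRP (0.05 U/mL) oxidation of Amplex Red (15 µg/mL). Buffer: 100 mM HEPES, 100 mM KCl. Run 20 min at 37 °C; resorufin fluorescence read at 530/550 nm.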

The nature of data set [3]: Stability in mouse plasma assessed as parent compound remaining after 4 hrs. In kind it is ADME, cell-free. The following applies: read-out: Stability.
A short description of data set [4]: Half life in CD-1 mouse at 20 mg/kg administered via oral gavage by LC-MS/MS analysis. Format: ADME, organism-based. The following applies: in vivo. In outline: (§1)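 Female CD1 mice, 9 weeks old, oral gavage at 20 mg/kg (5 mL/kg). Fasted overnight, with food returned after the 4-h bleed. Blood sampled retro-orbitally at 0.5, 1, 4, 8 and 24 h, n = 3 per time point. Plasma separated by centrifugation and frozen at -80 °C. Drug level quantified by LC/MS/MS from analyte peak area.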

Data set [5] can be described thus: Cmax in CD-1 mouse at 20 mg/kg administered via oral gavage by LC-MS/MS analysis. Also noted: dose 20 mg/kg, route oral. The following applies: in vivo. Format: ADME, organism-based. In outline: as §1
For data set [6], the system named is Mus musculus. Description: AUC (0 to 24 hrs) in CD-1 mouse at 20 mg/kg administered via oral gavage by LC-MS/MS analysis. On the set-up: time < 24 hr, dose 20 mg/kg, route oral. The following applies: in vivo. Format: ADME, organism-based. In outline: as §1

Activity calls are given as the source filed them. No cut-off for these calls is given here.

The term IC50 denotes the concentration that gives 50% inhibition. A low value points to greater potency. Broadly, the half-life is the time in which the quantity being followed falls by half. As a reminder, the Cmax is the highest concentration seen after dosing. The AUC is the area under the concentration-time curve, a measure of exposure.

T1 sequence (P17174 whole entry): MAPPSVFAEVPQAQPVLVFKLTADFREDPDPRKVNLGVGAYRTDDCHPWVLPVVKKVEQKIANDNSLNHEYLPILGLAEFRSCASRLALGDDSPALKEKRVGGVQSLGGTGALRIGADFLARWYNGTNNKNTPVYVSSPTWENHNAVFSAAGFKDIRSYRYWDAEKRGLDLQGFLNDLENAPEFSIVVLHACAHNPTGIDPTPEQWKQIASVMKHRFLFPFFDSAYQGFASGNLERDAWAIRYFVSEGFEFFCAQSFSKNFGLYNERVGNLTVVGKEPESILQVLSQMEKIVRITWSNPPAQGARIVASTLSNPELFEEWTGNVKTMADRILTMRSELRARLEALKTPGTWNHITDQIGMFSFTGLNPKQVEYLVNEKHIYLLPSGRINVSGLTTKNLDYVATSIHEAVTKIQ

In data set [1], `O=C(Nc1ccccc1)N1CCN(c2cccc3[nH]ccc23)CC1` yielded an IC50 of 85 µM. The inhibition result in data set [2] was “Active”. In addition, the remaining at 4 h in data set [3] is more than 95%. In addition, the half-life in data set [4] is 42 min. For the same compound, the concentration in data set [5] peaked (Cmax) at 4.13 µg/mL. In data set [6], this compound gave an AUC of 11.734 µg·h/mL.

Source of the values: ChEMBL document CHEMBL4229399, “Discovery and optimization of aspartate aminotransferase 1 inhibitors to target redox balance in pancreatic ductal adenocarcinoma” (Bioorg Med Chem Lett, 2018).
